Assay results collected from several papers.
Observed: cell growth or viability

Compound	cell line	technique	time	IC50
COC(C)(C)CCC[C@](C)(O)[C@H]1CC[C@]2(C)[C@@H]1[C@H](O)C[C@@H]1[C@@]3(C)CC[C@H](O)C(C)(C)[C@@H]3CC[C@]12C	BEAS-2B	MTT	72 h	24.6 µM
COc1ccc2c(C(=O)C(=O)NCCc3c[nH]c4ccccc34)c[nH]c2c1	C4-2	MTT		> 100 µM
COc1ccc(CCN(C)CCc2ccc(OC)c(OC)c2)cc1OC	HN-6		72 h	> 20 µM
CC(C)(C)C1=CC(=NNC(=O)c2cccnc2)C=C(C(C)(C)C)C1=O	human Fibroblast	resazurin	24 h	> 100 µM
CN1CCN(c2ccc3nc(-c4c(N)c5c(F)cccc5[nH]c4=O)[nH]c3c2)CC1	RT-112	MTT	5 days	0.2 µM
O=C(NCCc1c[nH]c2ccccc12)C(=O)c1c[nH]c2ccc(Br)cc12	C4-2	MTT		> 100 µM
Nc1ccn([C@@H]2O[C@H](CO)[C@@H](O)C2(F)F)c(=O)n1	Panc 02.03	MTT	72 h	0.38 µM
CC1(C)[C@@H](O)CC[C@]2(C)[C@H]3C(=O)C=C4[C@@H]5C[C@@](C)(C(=O)O)CC[C@]5(C)CC[C@@]4(C)[C@]3(C)CC[C@@H]12	SGC-7901	MTT	48 h	10.2 µM
Nc1c2c(nc3ccccc13)CCCC2O (centres unmarked)	HN-6		72 h	> 20 µM
COc1ccc2[nH]cc(S(C)(=O)=Nc3cc(OC)c(OC)c(OC)c3)c2c1 (centres unmarked)	C4-2	MTT	48 h	> 40 µM
COc1ccc(-c2nc(C(=O)Nc3nnc(-c4cc5ccccc5[nH]4)s3)cc3c2[nH]c2ccccc23)cc1	BEAS-2B	MTT	72 h	71.2 µM
COc1cc(O)c2c(c1)C(=O)c1cc(C)cc(O)c1C2=O	HK-2	MTT	24 h	> 500 µM
Clc1ccc(N2CCN(Cc3c[nH]c4ncccc34)CC2)cc1	HN-6		72 h	> 20 µM
O=C(O)c1cc(O)c2c(c1)C(=O)c1cccc(O)c1C2=O	HK-2	MTT	24 h	210 µM
COc1ccc(Oc2ccccc2NC(=O)CNC(=O)c2cccc3ccccc23)cc1	SK-N-DZ			0.271 µM
C(=C\c1c[nH]c2ccccc12)/c1ccc2ccccc2n1	MDA-MB-468	MTT		11 µM
CCN1CCN(c2ccc(Nc3cc(N(C)C(=O)Nc4c(Cl)c(OC)cc(OC)c4Cl)ncn3)cc2)CC1	KATO III	ATP luminescence	96 h	0.00222 µM
CC(C)C[C@H](NC(=O)[C@H](Cc1ccccc1)NC(=O)c1cnccn1)B(O)O	RERF-LC-Ad2	ATP luminescence		0.022 µM
Nc1ncnc2c1ncn2[C@@H]1O[C@H](CO)[C@@H](O)[C@@H]1O	HN-6		72 h	> 20 µM

Compound	cell line	technique	time	IC50
O=C(O)CCCc1ccccc1	BCPAP	MTT	72 h	> 50 µM
Cc1ccc(C(=O)Nc2ccc(Oc3cc4cnn(C)c4cc3-c3cn[nH]c3)c(F)c2)c(=O)n1-c1ccc(F)cc1	KATO III	ATP luminescence		0.354 µM
CC(C)(C)C1=CC(=NNC(=O)C2CCCCC2)C=C(C(C)(C)C)C1=O	human Fibroblast	resazurin	24 h	> 100 µM
CCN1C(=O)N(c2c(F)c(OC)cc(OC)c2F)Cc2cnc3[nH]c(CN4CCOCC4)cc3c21	RT-112	ATP luminescence	96 h	0.00522 µM
CCN(CC)CCCCNc1ncc2cc(-c3cc(OC)cc(OC)c3)c(NC(=O)NC(C)(C)C)nc2n1	RT-112	MTT	5 days	0.015 µM
COc1ccc2c(c1OC)C(=O)O[C@@H]2[C@H]1c2c(cc3c(c2OC)OCO3)CCN1C	HN-6		72 h	16.3 µM
COc1cc(Nc2nccc(-c3cnn4nc(OC)ccc34)n2)cc(C(F)(F)F)c1	A2058	ATP luminescence		0.19 µM
COc1cccc2c1C(=O)c1c(O)c3c(c(O)c1C2=O)C[C@@](O)(C(=O)CO)C[C@@H]3O[C@H]1C[C@H](N)[C@H](O)[C@H](C)O1	SGC-7901	MTT	48 h	0.13 µM
Nc1ccc(Cl)c[n+]1[Pt-2]([Cl])([Cl])[n+]1cc(Cl)ccc1N	BEAS-2B	MTT	24 h	10.3 µM
C=C(C)C(=O)Nc1ccc(-c2c(-c3ccc(Oc4nccc(C)n4)c(F)c3)c3c(N)ncnc3n2C)cc1	KATO III	ATP luminescence	96 h	0.00129 µM
COC(=O)CN=c1scc(-c2ccccc2)n1-c1ccccc1	Panc 02.03	MTT	72 h	81.5 µM
COc1nc(OCc2cccc(-c3ccccc3)c2C)ccc1CNCCNC(C)=O	HK-2	MTT		1.9 µM
Nc1nc(Nc2ccccc2)nc2c1ncn2[C@@H]1O[C@H](CO)[C@@H](O)[C@H]1O	HN-6		72 h	> 20 µM
COc1c(O)cc2c(c1O)C(=O)c1c(cc(C)c(O)c1OC)C2=O	HK-2	MTT	24 h	> 500 µM
NCCc1ccc(O)c(O)c1	HN-6		72 h	> 20 µM
COc1cc([C@@H]2c3cc4c(cc3[C@@H](O[C@@H]3O[C@@H]5CO[C@@H](C)O[C@H]5[C@H](O)[C@H]3O)[C@H]3COC(=O)[C@H]23)OCO4)cc(OC)c1O	BEAS-2B			11.2 µM
O=C1NC(=NCc2cccs2)S/C1=C\c1ccc2ncccc2c1	LOX IMVI			4.4 µM
CC(=O)CC(c1ccccc1)c1c(O)c2ccccc2oc1=O (centres unmarked)	HN-6		72 h	> 20 µM
O=C(CNC(=O)c1cccc2ccccc12)Nc1ccccc1Oc1ccc(O)cc1	SK-N-DZ			0.467 µM
